ChEMBL document CHEMBL1139437, “Design, synthesis, and preliminary pharmacological evaluation of 4-aminopiperidine derivatives as N-type calcium channel blockers active on pain and neuropathic pain” (J Med Chem, 2004)

How the values were obtained:
Mus musculus [1] = organism: Mus musculus; assay: Percentage analgesic efficacy when compared to morphine; assay type: functional; parameters: concentration or dose not given beside the values
Outline: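 Male Swiss albino mice, hot-plate test, paw-licking latency; pretest 12–18 s required, cutoff 45 s. Icv injection of 5 μL under brief anaesthesia, in saline or H2O/DMSO 2:1, at maximal soluble dose. Latency read before and every 15 min after dosing. Efficacy = (peak latency − pretest) as % of the same value for morphine 10 μg/mouse icv; non-significant effects scored 0.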

Mus musculus [2] = assay: Analgesic activity was evaluated in mouse hotplate test; expressed as licking latency after 15 min of treatment at a dose of 50 ug intracerebroventricularly; assay type: functional
Outline: (§1)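 Male Swiss albino mice (23-30 g); icv injection of 5 μL (saline or H2O/DMSO 2:1) under brief anaesthesia. Paw-licking latency (s) on hot plate read before injection and every 15 min up to 60 min. Mice with pretest latency below 12 or over 18 s excluded; cutoff 45 s. Statistics against saline- or vehicle-treated controls.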

Mus musculus [3] = assay: Analgesic activity was evaluated in mouse hotplate test; expressed as licking latency after 30 min of treatment at a dose of 50 ug intracerebroventricularly; assay type: functional; outline: as §1
Mus musculus [4] = assay: Analgesic activity was evaluated in mouse hotplate test; expressed as licking latency after 45 min of treatment at a dose of 50 ug intracerebroventricularly; assay type: functional; outline: as §1
Mus musculus [5] = assay: Analgesic activity was evaluated in mouse hotplate test; expressed as licking latency after 15 min of treatment at a dose of 40 ug intracerebroventricularly; assay type: functional; outline: as §1
Mus musculus [6] = assay: Analgesic activity was evaluated in mouse hotplate test; expressed as licking latency after 30 min of treatment at a dose of 40 ug intracerebroventricularly; assay type: functional; outline: as §1
Mus musculus [7] = assay: Analgesic activity was evaluated in mouse hotplate test; expressed as licking latency after 45 min of treatment at a dose of 40 ug intracerebroventricularly; assay type: functional; outline: as §1
Rattus norvegicus [8] = assay: Antihyperalgesic activity was evaluated in rat (dx) paw pressure test after 30 min at a dose of 50 ug intracerebroventricularly
Rattus norvegicus [9] = assay: Antihyperalgesic activity was evaluated in rat (dx) paw pressure test after 45 min at a dose of 50 ug intracerebroventricularly
Rattus norvegicus [10] = assay: Antihyperalgesic activity was evaluated in rat (dx) paw pressure test after 60 min at a dose of 50 ug intracerebroventricularly
Rattus norvegicus [11] = assay: Antihyperalgesic activity was evaluated in rat (sn) paw pressure test after 30 min at a dose of 50 ug intracerebroventricularly
Rattus norvegicus [12] = assay: Antihyperalgesic activity was evaluated in rat (sn) paw pressure test after 45 min at a dose of 50 ug intracerebroventricularly
Rattus norvegicus [13] = assay: Antihyperalgesic activity was evaluated in rat (sn) paw pressure test after 60 min at a dose of 50 ug intracerebroventricularly
Mus musculus [14] = assay: Analgesic activity was evaluated in mouse hotplate test; expressed as licking latency after 15 min of treatment at a dose of 30 ug intracerebroventricularly; assay type: functional; outline: as §1
Mus musculus [15] = assay: Analgesic activity was evaluated in mouse hotplate test; expressed as licking latency after 30 min of treatment at a dose of 30 ug intracerebroventricularly; assay type: functional; outline: as §1
Mus musculus [16] = assay: Analgesic activity was evaluated in mouse hotplate test; expressed as licking latency after 45 min of treatment at a dose of 30 ug intracerebroventricularly; assay type: functional; outline: as §1
Rattus norvegicus [17] = assay: Antihyperalgesic activity was evaluated in rat (sn) paw pressure test after 30 min at a dose of 30 ug intracerebroventricularly
Rattus norvegicus [18] = assay: Antihyperalgesic activity was evaluated in rat (dx) paw pressure test after 30 min at a dose of 30 ug intracerebroventricularly
Rattus norvegicus [19] = assay: Antihyperalgesic activity was evaluated in rat (dx) paw pressure test after 45 min at a dose of 30 ug intracerebroventricularly
Rattus norvegicus [20] = assay: Antihyperalgesic activity was evaluated in rat (dx) paw pressure test after 60 min at a dose of 30 ug intracerebroventricularly
Rattus norvegicus [21] = assay: Antihyperalgesic activity was evaluated in rat (sn) paw pressure test after 45 min at a dose of 30 ug intracerebroventricularly
Rattus norvegicus [22] = assay: Antihyperalgesic activity was evaluated in rat (sn) paw pressure test after 60 min at a dose of 30 ug intracerebroventricularly
[23] = molecular target: Voltage-dependent N-type calcium channel subunit alpha-1B (Rattus norvegicus) (UniProt Q02294); assay: In vitro antagonism of N-type calcium channels expressed in PC12 cells was determined as the increase in intracellular calcium influx
Chain of Voltage-dependent N-type calcium channel subunit alpha-1B (Rattus norvegicus) (Q02294 whole entry, looked up): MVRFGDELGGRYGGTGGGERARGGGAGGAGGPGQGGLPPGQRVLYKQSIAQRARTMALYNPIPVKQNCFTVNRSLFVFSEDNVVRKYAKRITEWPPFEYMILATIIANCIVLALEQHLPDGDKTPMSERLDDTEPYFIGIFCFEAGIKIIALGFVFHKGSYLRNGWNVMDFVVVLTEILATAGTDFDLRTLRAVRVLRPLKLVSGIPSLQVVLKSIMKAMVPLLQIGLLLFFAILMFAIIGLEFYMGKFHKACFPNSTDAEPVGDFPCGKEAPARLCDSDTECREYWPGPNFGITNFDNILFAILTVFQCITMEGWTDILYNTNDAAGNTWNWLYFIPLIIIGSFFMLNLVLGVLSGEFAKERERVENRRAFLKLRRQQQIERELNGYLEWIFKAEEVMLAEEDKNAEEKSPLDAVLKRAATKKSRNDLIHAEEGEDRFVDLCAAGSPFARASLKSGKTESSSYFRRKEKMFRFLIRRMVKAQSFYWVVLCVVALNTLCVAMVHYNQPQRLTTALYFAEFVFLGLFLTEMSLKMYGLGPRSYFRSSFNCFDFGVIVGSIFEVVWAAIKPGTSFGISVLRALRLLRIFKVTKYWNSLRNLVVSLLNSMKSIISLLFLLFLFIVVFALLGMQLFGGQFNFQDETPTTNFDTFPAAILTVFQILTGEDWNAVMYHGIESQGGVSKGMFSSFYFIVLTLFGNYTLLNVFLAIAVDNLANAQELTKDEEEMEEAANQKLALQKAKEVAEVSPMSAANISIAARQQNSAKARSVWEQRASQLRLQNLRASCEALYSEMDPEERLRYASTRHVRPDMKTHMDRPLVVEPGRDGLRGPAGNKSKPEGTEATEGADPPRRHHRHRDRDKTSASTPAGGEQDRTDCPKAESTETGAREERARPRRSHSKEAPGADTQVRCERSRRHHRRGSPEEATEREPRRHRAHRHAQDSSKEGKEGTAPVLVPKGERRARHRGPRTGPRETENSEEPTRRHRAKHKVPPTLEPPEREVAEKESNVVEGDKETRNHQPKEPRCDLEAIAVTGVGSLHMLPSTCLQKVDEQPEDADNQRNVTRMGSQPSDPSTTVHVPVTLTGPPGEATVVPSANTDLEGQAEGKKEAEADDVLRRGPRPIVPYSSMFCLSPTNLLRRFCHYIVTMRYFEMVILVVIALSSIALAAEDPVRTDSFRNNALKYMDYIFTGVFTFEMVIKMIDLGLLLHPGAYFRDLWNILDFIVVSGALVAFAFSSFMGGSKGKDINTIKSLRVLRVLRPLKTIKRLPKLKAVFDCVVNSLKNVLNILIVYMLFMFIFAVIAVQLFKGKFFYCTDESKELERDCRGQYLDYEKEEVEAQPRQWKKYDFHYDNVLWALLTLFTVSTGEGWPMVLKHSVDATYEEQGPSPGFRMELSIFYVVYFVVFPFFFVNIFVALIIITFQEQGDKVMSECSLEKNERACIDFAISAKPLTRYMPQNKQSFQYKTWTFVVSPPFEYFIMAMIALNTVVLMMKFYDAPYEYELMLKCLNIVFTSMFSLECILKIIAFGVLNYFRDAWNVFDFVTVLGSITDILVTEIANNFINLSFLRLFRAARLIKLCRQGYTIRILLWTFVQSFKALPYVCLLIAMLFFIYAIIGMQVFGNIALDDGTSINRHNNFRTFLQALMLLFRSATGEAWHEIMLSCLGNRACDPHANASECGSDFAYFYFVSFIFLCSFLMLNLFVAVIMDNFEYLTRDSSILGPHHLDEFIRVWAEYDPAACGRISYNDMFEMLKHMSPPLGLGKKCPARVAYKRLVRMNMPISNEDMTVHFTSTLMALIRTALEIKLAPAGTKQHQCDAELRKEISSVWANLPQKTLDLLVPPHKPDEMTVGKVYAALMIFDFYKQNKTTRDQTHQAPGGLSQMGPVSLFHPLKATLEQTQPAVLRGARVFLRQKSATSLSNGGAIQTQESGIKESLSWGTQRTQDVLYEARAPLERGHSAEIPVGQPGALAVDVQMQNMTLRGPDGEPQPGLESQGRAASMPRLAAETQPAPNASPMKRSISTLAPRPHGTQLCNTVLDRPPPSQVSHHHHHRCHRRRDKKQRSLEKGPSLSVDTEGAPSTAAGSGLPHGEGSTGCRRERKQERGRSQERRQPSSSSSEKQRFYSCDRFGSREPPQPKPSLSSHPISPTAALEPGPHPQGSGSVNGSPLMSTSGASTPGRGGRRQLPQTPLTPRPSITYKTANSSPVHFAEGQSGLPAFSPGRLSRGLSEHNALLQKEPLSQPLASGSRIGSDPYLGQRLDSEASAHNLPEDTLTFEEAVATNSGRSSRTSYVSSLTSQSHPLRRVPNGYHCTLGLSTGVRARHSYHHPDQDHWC

[24] = molecular target: Voltage-dependent N-type calcium channel subunit alpha-1B (Rattus norvegicus) (UniProt Q02294); assay: In vitro antagonism of N-type calcium channels expressed in PC12 cells was determined as the increase in intracellular calcium influx in the presence of 10 uM nifedipine
Mus musculus [25] = assay: Analgesic activity was evaluated in mouse hotplate test; expressed as licking latency after 30 min of treatment at a dose of 15 ug intracerebroventricularly; assay type: functional; outline: as §1
Mus musculus [26] = assay: Analgesic activity was evaluated in mouse hotplate test; expressed as licking latency after 45 min of treatment at a dose of 15 ug intracerebroventricularly; assay type: functional; outline: as §1
Mus musculus [27] = assay: Analgesic activity was evaluated in mouse hotplate test; expressed as licking latency after 15 min of treatment at a dose of 15 ug intracerebroventricularly; assay type: functional; outline: as §1
Mus musculus [28] = assay: Analgesic activity was evaluated in mouse hotplate test; expressed as licking latency after 30 min of treatment at a dose of 20 ug intracerebroventricularly; assay type: functional; outline: as §1
Mus musculus [29] = assay: Analgesic activity was evaluated in mouse hotplate test; expressed as licking latency after 45 min of treatment at a dose of 20 ug intracerebroventricularly; assay type: functional; outline: as §1
Mus musculus [30] = assay: Analgesic activity was evaluated in mouse hotplate test; expressed as licking latency after 15 min of treatment at a dose of 20 ug intracerebroventricularly; assay type: functional; outline: as §1
Mus musculus [31] = assay: Analgesic activity was evaluated in mouse hotplate test; expressed as licking latency after 30 min of treatment at a dose of 25 ug intracerebroventricularly; assay type: functional; outline: as §1
Mus musculus [32] = assay: Analgesic activity was evaluated in mouse hotplate test; expressed as licking latency after 15 min of treatment at a dose of 25 ug intracerebroventricularly; assay type: functional; outline: as §1
Mus musculus [33] = assay: Analgesic activity was evaluated in mouse hotplate test; expressed as licking latency after 45 min of treatment at a dose of 25 ug intracerebroventricularly; assay type: functional; outline: as §1

Row | SMILES | Efficacy (Mus musculus [1]) | Latency (Mus musculus [14]) | Latency (Mus musculus [15]) | Latency (Mus musculus [16]) | Activity (Rattus norvegicus [17]) | Activity (Rattus norvegicus [18]) | Activity (Rattus norvegicus [19]) | Activity (Rattus norvegicus [20]) | Activity (Rattus norvegicus [21]) | Activity (Rattus norvegicus [22]) | also measured
1 | COc1ccc(CCNC2CCN(Cc3ccccc3)CC2)cc1OC.Cl | 0% |  |  |  |  |  |  |  |  |  | Latency (Mus musculus [2]): 15.5 s; Latency (Mus musculus [3]): 16.7 s; Latency (Mus musculus [4]): 15.3 s
2 | CC(C)CC(N)C(=O)NC1CCN(C(=O)CCC(c2ccc(F)cc2)c2ccc(F)cc2)CC1.Cl (configuration not stated) | 71% |  |  |  |  |  |  |  |  |  | Latency (Mus musculus [5]): 23.2 s; Latency (Mus musculus [6]): 22.6 s; Latency (Mus musculus [7]): 16.6 s; Activity (Rattus norvegicus [8]): 62.5 g; Activity (Rattus norvegicus [9]): 60.3 g; Activity (Rattus norvegicus [10]): 55.8 g; Activity (Rattus norvegicus [11]): 55.9 g; Activity (Rattus norvegicus [12]): 61.3 g; Activity (Rattus norvegicus [13]): 63.2 g
3 | COc1ccc(C(C#N)(CCCNC2CCN(CCOc3ccccc3)CC2)C(C)C)cc1OC.Cl (configuration not stated) | 59% | 22.6 s | 16.5 s | 15.2 s | 57.3 g | 33.4 g | 38.6 g | 40.5 g | 55.6 g | 59.4 g | IC50 [23]: 3.8 µM; IC50 [24]: 3.1 µM
4 | CCCCNC1CCN(CCCC(C#N)(c2ccc(OC)c(OC)c2)C(C)C)CC1.Cl (configuration not stated) | 59% | 23.1 s | 21.3 s | 18.7 s | 59.1 g | 47.3 g | 43.5 g | 38.6 g | 57.3 g | 59.2 g | 
5 | CCCCNC1CCN(C(=O)CCC(C#N)(c2ccc(OC)c(OC)c2)C(C)C)CC1.Cl (configuration not stated) | 0% | 18.7 s | 17.4 s | 17 s | 65 g | 28.4 g | 26.7 g | 32 g | 56.9 g | 59.3 g | 
6 | COc1ccc(CCN2CCC(NCCCC(C#N)(c3ccc(OC)c(OC)c3)C(C)C)CC2)cc1OC.Cl (configuration not stated) | 0% |  |  |  |  |  |  |  |  |  | Latency (Mus musculus [25]): 18.3 s; Latency (Mus musculus [26]): 15.4 s; Latency (Mus musculus [27]): 17.7 s
7 | COc1ccc(C(C#N)(CCCNC2CCN(C/C=C/c3ccccc3)CC2)C(C)C)cc1OC.Cl (configuration not stated) | 69% |  |  |  |  |  |  |  |  |  | Latency (Mus musculus [28]): 20.2 s; Latency (Mus musculus [29]): 16.2 s; Latency (Mus musculus [30]): 24.3 s
8 | CCCCN1CCC(NCCCC(C#N)(c2ccc(OC)c(OC)c2)C(C)C)CC1.Cl (configuration not stated) | 47% |  |  |  |  |  |  |  |  |  | Latency (Mus musculus [31]): 21.6 s; Latency (Mus musculus [32]): 20.5 s; Latency (Mus musculus [33]): 19 s
9 | Cl.O=C(CCC(c1ccc(F)cc1)c1ccc(F)cc1)NC1CCN(CCO)CC1 | 0% |  |  |  |  |  |  |  |  |  | Latency (Mus musculus [25]): 16.8 s; Latency (Mus musculus [26]): 17.3 s; Latency (Mus musculus [27]): 16.9 s
